Experimental findings from ChEMBL document CHEMBL3621043, “Discovery and Optimization of Novel, Selective Histone Methyltransferase SET7 Inhibitors by Pharmacophore- and Docking-Based Virtual Screening” (J Med Chem, 2015) are described below.

For assay [1], the target named is Histone-lysine N-methyltransferase, H3 lysine-36 specific (Homo sapiens) (UniProt Q96L73). Put plainly: Inhibition of NSD1 (unknown origin) at 100 uM preincubated for 15 mins followed by substrate/[3H]-SAM addition measured after 4 hrs by liquid scintillation counting analysis relative to control. Put shortly:
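Enzyme in modified Tris buffer, 15 min at room temperature, then substrate and [3H]-SAM added. After 4 h, cold SAM stop, transfer to PEI-pretreated GF/B filter plate, water washes under vacuum, then scintillation counting.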

For assay [2], the target named is DNA (cytosine-5)-methyltransferase 1 (Homo sapiens) (UniProt P26358). Kind of assay: Inhibition of DNMT1 (unknown origin) using poly(dI-DC) as substrate at 100 uM preincubated for 15 mins followed by substrate and [3H]SAM addition measured after 120 mins by microbeta counting analysis relative to control. Put shortly: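 Radioactive methylation assay in modified Tris buffer with poly(dI-dC) substrate. Enzyme held 15 min at room temperature, then substrate and [3H]-SAM added. Reaction run 120 min at 37 °C, then moved to 0.5% PEI-pretreated filter plates, washed with water under vacuum and counted. Maximum = enzyme plus substrate; minimum = substrate only.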

The target of assay [3] is DNMT3A2/3L complex (Homo sapiens) (UniProt Q9Y6K1+Q9UJW3). Kind of assay: Inhibition of DNMT3A/3L (unknown origin) using IDT-01 sequence 1/IDT-01 sequence 2 as substrate at 100 uM preincubated for 15 mins followed by substrate addition measured after 4 hrs by liquid scintillation counting analysis relative to control. The class given is protein-complex assay. In outline:
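Radioactive methylation assay in modified Tris buffer with IDT-01 Sequence 1 and Sequence 2 as substrates. Enzyme preincubated 15 min at room temperature before substrate added. After 4 h at room temperature, stopped with cold SAM, then transferred to FlashPlate and read by liquid scintillation counting.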

A further assay relates to HL-60. Kind of assay: cells. To be noted: Homo sapiens, HL-60, 120 h.
The test system of the next assay is SUD4. Kind of assay: Cytotoxicity against human SU-DHL4 cells assessed as inhibition of cell proliferation after 120 hrs by alamar blue assay. The class given is functional, cell-based. In outline:
(§1)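 Cells seeded at approximately 2*10^4 per well in 100 µL medium, grown overnight, then exposed for about 120 h to 0–100 µM in DMSO. MCF7 and HCT116 read by MTT: 2 h at 37 °C, crystals dissolved in DMSO, absorbance 490 nm with 630 nm reference. HL60, MV4-11 and DHL4 read by alamarBlue, fluorescence ex 544/em 590 nm. Signals normalized to control wells.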
A general note: Alamar Blue is a resazurin reagent that responds to reducing activity.

Assay [4] deals with Histone-lysine N-methyltransferase, H3 lysine-79 specific (Homo sapiens) (UniProt Q8TEK3). Put plainly: Inhibition of DOT1L (unknown origin) at 100 uM preincubated for 15 mins followed by oligonucleosomes/SAM addition measured after 30 mins by AlphaLISA method relative to control. For orientation: Bead proximity is the source of the signal in Alpha formats.
Assay [5] concerns the target T1, Histone-lysine N-methyltransferase SETD7 (Homo sapiens, UniProt Q8WTS6).
T1 sequence (Q8WTS6 whole entry): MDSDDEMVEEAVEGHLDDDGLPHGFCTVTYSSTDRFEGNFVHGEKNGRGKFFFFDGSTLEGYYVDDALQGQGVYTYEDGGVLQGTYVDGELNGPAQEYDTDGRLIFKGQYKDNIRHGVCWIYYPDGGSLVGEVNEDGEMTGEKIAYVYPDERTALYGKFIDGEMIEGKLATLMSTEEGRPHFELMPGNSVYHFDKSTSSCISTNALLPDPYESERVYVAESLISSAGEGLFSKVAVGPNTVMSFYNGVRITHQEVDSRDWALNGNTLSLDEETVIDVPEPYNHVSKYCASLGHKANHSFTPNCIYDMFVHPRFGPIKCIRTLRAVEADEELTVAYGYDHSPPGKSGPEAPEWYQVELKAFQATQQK
Put plainly: Competitive inhibition of SET7 (unknown origin) after 60 mins by AlphaLISA method in presence of SAM.

The target of assay [6] is T2, N-lysine methyltransferase KMT5A (Homo sapiens) (UniProt Q9NQR1).
T2 sequence (whole entry): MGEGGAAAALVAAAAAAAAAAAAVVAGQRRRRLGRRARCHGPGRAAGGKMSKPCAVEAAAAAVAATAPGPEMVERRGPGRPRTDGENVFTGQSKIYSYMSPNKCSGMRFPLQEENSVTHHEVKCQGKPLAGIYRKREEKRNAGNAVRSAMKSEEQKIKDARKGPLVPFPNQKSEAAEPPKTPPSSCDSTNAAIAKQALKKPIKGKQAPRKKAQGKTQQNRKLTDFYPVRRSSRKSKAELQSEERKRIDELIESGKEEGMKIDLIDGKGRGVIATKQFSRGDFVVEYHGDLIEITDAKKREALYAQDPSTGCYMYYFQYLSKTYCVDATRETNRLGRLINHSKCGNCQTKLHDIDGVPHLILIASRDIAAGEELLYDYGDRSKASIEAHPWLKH
Kind of assay: Inhibition of SETD8 (unknown origin) at 100 uM preincubated for 15 mins measured after 120 mins by microbeta counting analysis in presence of [3H]-SAM relative to control. In outline: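 Compounds added in DMSO and enzyme held 15 min at room temperature in modified Tris buffer. Reaction started with peptide plus [3H]-SAM and stopped with cold SAM after 120 min. Transferred to streptavidin FlashPlate for at least 60 min, washed with water/0.1% Tween-20, then counted.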

Assay [7] deals with T3, Histone-lysine N-methyltransferase EHMT2 (Homo sapiens) (UniProt Q96KQ7).
T3 sequence (whole entry): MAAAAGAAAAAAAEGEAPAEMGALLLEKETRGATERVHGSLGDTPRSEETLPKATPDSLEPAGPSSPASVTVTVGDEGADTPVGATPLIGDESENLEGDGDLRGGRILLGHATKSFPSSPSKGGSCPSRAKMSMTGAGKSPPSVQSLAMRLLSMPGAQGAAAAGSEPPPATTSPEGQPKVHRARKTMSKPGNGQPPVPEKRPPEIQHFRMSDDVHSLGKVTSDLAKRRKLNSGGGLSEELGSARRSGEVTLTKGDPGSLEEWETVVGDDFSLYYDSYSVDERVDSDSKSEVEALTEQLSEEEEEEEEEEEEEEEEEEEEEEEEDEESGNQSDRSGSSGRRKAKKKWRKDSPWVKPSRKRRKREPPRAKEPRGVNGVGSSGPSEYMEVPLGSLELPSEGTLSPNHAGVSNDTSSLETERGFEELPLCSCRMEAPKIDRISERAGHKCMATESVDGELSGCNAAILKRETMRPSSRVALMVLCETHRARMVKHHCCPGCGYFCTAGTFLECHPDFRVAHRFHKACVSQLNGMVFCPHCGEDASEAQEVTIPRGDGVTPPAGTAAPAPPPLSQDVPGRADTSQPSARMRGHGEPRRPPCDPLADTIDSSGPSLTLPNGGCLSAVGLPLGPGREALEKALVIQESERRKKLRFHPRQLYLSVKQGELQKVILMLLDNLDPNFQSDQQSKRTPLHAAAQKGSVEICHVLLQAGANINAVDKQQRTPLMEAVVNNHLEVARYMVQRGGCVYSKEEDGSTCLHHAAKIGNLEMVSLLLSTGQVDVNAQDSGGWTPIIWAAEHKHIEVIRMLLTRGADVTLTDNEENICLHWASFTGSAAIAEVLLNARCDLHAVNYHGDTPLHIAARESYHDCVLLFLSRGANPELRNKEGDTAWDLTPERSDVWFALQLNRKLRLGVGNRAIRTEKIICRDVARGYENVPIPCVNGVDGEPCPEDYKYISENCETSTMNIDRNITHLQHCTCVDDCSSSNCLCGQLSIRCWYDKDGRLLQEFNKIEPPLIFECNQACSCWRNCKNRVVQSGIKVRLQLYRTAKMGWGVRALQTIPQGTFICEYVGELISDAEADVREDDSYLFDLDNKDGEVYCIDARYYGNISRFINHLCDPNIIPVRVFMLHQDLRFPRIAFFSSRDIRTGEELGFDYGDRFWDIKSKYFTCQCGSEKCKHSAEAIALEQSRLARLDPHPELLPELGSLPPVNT
Kind of assay: Inhibition of G9a (unknown origin) at 100 uM preincubated for 15 mins followed by substrate addition measured after 60 mins by AlphaLISA method relative to control. Put shortly: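 AlphaLISA in modified Tris buffer: compounds (DMSO) with enzyme 15 min at room temperature, then substrate mix added for 60 min at room temperature. Acceptor and donor bead mix added for 60 min in subdued light, then Alpha signal read.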

In a further assay the test system is MCF7. Kind of assay: cells. To be noted: Homo sapiens, MCF7, 120 h.
The test system of a further assay is HCT-116. Kind of assay: Cytotoxicity against human HCT116 cells assessed as inhibition of cell proliferation after 120 hrs by MTT assay. Background: Tetrazolium assays rely on reduction of a dye to a coloured formazan, in cell work by metabolically active cells.
A further assay relates to MV4-11. Put plainly: Cytotoxicity against human MV4-11 cells assessed as inhibition of cell proliferation after 120 hrs by alamar blue assay. The assay is classed as functional, cell-based. Put shortly: as §1
The target in assay [8] is Histone-lysine N-methyltransferase EZH2 (Homo sapiens) (UniProt Q15910). Put plainly: Inhibition of EZH2 (unknown origin) using H3K27me peptide as substrate at 100 uM preincubated for 15 mins followed by substrate/[3H]SAM addition by liquid scintillation counting analysis relative to control. Put shortly:
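Enzyme in modified Tris buffer, 15 min at room temperature, then H3K27me peptide plus [3H]-SAM added to start. Stopped with cold SAM (final 0.5 mM), transferred to FlashPlate for at least 1 h at room temperature, washed with water/0.1% Tween-20, then scintillation counting.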

The target of assay [9] is T1, Histone-lysine N-methyltransferase SETD7. Kind of assay: Inhibition of SET7 (unknown origin). Put shortly:
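AlphaLISA: purified SET7 in modified Tris buffer 15 min at room temperature, compounds added in DMSO, then substrate solution added for 60 min. Acceptor and donor beads incubated 60 min at room temperature in the dark, then Alpha-mode read. Inhibition % = (Max−Signal)/(Max−Min)×100; low control received assay buffer instead of enzyme.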

Active and inactive are the calls of the source. The rule behind the calls is not given here.

Chain of Histone-lysine N-methyltransferase, H3 lysine-36 specific (Homo sapiens) (Q96L73 whole entry): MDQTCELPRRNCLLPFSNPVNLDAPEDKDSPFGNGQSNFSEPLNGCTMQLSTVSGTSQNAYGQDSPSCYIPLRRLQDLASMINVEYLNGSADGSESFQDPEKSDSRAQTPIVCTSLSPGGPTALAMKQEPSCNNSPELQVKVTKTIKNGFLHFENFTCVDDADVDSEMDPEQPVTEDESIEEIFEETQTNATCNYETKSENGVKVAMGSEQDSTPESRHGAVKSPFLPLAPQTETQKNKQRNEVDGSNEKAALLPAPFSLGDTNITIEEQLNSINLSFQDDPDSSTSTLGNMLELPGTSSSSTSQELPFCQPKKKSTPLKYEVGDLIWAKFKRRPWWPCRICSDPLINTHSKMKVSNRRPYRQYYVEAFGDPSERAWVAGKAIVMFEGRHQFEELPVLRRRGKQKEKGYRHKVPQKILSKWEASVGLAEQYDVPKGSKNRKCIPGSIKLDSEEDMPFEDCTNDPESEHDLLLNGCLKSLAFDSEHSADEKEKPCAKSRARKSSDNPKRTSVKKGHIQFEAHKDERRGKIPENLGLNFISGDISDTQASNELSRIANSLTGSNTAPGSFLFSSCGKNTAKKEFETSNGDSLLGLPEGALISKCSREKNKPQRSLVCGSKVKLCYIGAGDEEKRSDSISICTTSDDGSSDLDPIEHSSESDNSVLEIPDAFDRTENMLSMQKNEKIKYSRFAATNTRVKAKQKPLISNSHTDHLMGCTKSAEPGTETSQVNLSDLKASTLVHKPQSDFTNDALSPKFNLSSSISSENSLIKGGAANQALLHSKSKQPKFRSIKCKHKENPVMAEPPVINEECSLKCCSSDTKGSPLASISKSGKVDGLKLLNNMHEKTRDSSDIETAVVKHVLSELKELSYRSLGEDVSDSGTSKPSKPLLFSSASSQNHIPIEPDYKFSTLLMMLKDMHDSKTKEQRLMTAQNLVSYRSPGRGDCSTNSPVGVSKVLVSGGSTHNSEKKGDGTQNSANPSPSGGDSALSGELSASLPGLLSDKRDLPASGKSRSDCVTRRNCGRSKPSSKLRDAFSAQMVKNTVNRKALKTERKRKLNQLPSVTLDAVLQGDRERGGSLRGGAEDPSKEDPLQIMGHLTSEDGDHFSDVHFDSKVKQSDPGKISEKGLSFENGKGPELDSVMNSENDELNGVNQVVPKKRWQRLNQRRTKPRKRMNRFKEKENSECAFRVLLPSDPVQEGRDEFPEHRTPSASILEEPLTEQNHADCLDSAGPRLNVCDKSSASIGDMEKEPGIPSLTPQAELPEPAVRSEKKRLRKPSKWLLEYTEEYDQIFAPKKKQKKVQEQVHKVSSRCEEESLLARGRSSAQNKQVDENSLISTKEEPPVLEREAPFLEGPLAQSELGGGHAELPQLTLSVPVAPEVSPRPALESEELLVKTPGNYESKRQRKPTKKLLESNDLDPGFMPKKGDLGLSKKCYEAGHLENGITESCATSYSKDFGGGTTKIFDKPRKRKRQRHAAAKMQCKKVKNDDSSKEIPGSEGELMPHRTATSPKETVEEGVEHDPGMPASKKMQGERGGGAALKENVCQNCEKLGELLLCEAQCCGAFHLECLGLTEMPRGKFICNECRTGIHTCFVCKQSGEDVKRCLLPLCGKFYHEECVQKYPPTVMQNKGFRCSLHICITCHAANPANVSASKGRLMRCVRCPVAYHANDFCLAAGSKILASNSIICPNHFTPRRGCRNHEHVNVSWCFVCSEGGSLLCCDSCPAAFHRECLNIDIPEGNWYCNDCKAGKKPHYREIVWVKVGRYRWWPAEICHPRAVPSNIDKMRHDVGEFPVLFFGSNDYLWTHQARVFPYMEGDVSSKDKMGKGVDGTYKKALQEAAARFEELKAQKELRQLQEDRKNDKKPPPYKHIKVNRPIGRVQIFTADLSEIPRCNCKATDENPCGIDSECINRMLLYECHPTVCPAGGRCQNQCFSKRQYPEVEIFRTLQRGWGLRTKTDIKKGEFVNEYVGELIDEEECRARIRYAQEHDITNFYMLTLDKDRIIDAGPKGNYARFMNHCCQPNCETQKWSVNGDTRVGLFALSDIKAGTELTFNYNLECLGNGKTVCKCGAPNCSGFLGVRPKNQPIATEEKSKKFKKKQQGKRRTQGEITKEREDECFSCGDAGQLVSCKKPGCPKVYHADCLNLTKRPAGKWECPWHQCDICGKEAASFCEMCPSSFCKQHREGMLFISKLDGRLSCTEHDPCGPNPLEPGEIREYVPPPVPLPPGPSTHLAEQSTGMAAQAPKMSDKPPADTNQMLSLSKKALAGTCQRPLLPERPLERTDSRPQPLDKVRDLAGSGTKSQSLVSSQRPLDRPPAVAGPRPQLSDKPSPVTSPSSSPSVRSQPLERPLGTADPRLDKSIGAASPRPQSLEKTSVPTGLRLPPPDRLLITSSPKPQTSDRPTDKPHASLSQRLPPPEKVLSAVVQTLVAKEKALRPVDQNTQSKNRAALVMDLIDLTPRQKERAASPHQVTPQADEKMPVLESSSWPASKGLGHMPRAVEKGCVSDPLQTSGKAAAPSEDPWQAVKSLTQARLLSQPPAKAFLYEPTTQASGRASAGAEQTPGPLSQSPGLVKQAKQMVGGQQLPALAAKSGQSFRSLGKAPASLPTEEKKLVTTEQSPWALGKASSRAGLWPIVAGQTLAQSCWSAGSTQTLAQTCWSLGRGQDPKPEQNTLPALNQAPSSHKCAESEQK
Chain of DNA (cytosine-5)-methyltransferase 1 (Homo sapiens) (P26358 whole entry): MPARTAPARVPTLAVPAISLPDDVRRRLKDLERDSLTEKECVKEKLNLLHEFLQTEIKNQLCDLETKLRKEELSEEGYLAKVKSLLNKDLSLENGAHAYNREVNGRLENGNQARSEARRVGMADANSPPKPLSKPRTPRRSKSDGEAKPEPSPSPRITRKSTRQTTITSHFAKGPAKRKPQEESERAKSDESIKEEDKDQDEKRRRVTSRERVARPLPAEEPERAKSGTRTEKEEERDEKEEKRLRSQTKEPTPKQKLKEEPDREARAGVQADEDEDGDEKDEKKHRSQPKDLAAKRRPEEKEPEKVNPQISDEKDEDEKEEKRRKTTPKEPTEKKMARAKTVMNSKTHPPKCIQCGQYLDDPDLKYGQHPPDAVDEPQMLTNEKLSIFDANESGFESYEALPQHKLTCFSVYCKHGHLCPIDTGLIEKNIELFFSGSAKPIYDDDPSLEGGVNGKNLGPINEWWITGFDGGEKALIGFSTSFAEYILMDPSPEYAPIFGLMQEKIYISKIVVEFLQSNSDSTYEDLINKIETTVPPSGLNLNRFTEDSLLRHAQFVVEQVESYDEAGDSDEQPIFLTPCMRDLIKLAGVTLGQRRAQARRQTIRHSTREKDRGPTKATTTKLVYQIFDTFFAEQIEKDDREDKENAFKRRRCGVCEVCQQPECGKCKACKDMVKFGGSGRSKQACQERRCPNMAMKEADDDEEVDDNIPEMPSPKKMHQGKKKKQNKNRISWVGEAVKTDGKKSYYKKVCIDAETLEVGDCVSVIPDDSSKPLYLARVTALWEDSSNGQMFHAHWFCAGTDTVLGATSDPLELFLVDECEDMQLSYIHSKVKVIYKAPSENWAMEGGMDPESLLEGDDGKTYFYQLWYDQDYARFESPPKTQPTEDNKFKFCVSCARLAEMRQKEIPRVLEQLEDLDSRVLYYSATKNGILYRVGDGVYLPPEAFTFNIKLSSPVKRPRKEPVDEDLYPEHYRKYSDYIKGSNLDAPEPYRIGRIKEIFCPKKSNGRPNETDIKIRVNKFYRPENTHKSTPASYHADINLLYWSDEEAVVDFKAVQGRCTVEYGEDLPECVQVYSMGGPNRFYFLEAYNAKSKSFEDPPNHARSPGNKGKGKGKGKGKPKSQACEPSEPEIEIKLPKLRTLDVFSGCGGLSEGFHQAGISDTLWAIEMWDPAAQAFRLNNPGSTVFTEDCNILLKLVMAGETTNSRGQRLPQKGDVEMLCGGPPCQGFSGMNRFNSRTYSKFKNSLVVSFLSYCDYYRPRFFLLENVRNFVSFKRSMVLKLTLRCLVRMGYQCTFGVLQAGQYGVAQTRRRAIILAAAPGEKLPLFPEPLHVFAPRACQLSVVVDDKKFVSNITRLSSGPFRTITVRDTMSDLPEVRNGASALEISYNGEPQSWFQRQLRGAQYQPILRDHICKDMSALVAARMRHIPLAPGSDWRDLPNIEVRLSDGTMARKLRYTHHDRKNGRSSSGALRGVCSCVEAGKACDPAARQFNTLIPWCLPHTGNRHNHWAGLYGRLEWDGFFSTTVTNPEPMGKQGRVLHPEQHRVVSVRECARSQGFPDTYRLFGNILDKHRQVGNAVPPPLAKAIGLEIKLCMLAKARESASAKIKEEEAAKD
Chain of Histone-lysine N-methyltransferase EZH2 (Homo sapiens) (Q15910 whole entry, looked up): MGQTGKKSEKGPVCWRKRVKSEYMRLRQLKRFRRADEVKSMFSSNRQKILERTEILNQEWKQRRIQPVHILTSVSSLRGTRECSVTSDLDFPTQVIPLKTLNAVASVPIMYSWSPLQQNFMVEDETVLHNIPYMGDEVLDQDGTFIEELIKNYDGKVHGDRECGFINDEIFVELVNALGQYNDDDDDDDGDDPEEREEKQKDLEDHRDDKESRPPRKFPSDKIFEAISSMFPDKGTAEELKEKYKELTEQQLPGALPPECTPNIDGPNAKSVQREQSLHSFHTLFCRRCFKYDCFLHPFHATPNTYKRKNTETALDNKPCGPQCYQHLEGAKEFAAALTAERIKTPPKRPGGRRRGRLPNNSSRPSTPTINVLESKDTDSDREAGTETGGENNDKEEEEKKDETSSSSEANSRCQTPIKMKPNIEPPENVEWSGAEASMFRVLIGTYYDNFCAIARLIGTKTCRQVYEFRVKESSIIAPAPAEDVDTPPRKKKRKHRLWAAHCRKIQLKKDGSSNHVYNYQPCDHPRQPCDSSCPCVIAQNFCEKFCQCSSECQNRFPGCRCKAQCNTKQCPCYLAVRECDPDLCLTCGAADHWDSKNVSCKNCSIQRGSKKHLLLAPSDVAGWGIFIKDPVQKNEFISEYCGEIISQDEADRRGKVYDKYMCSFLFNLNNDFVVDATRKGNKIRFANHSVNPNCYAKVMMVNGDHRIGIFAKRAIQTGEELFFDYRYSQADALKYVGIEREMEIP

As for `CCOC(=O)c1c(N)sc(C(=O)Nc2cccc([N+](=O)[O-])c2)c1C`, the inhibition (in general, the change of the read-out against control, counted positive when it falls) in [1] is 27.2%; in assay [2], 16.1%; in [3] it was -4.25%; in [4] it was -5.42%; in assay [6], 40.9%; in assay [7], -0.71%. Also, the inhibition result in the assay with MV4-11 was “Dose-dependent effect”; in assay [8], 19.6%. Also, the figures for the IC50 (with HL-60; in [5]; in the assay on MCF7) were 16.4 µM, 4.59 µM and 10.9 µM, respectively. Also, the inhibition entry in the assay on SUD4 and in the assay on HCT-116 was “inactive” in each case.
In the case of `O=C(Nc1cccc([N+](=O)[O-])c1)c1ccc2c(c1)OCO2`, the half-inhibitory concentration (IC50) (in general, the concentration needed to halve the response being measured) in [5] stood at 61.7 µM.
`CN1CCC(=C2c3ccccc3C=Cc3ccccc32)CC1` [CYPROHEPTADINE] displayed an IC50 in assay [9] of 20 µM.
Regarding `COC(=O)c1c(N)sc(C(=O)Nc2cccc([N+](=O)[O-])c2)c1C`, the inhibition in assay [1] worked out at 25.1%; in [2] it was 9.82%; in assay [6], 45.5%; in [7], 29.9%; in [8] it was 19.6%. In addition, in [5], the IC50 turned out to be 4.88 µM.
